From ChEMBL document CHEMBL1153538, “Discovery of novel antileishmanial agents in an attempt to synthesize pentamidine-aplysinopsin hybrid molecule” (J Med Chem, 2009)
In brackets after ≈: the same amount, converted by molar mass. Activity calls are given as the source filed them. The calls are words filed in the database; no cut-off is given here.

Legend:
Leishmania donovani [1] = experiment: Antileishmanial activity against Leishmania donovani MHOM/IN/Dd8 amastigote carrying firefly luciferase gene infected in mouse J774A1 cells assessed as relative luminescence unit at 12.5 ug/mL after 72 hrs; assay type: functional; details: for inhibition: J774.A1
In short: (§1)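 J774A.1 macrophages (1.5 × 10⁴/well) were seeded in RPMI-1640 with 10% FCS at 37 °C under CO₂. After 24 h they were infected with stationary-phase luciferase-expressing promastigotes (4 × 10³/well). The medium was then replaced with compound at 0.195-12.5 μg/mL for 72 h. Steady Glo luminescence (RLU) was read, and inhibition was calculated against untreated controls. IC50 values are the mean of two independent assays.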

Leishmania donovani [2] = experiment: Antileishmanial activity against Leishmania donovani MHOM/IN/Dd8 […] carrying firefly luciferase gene infected in mouse J774A1 cells assessed as relative luminescence unit at 10 ug/mL after 72 hrs; assay type: functional; details: for inhibition: J774.A1; for inhibition at 10 µg/mL: MHOM/IN/Dd8, J774.A1, 72 h
J774.A1 [3] = experiment: Cytotoxicity against mouse J774A1 by MTT assay; assay type: cell-based
In short: (§2)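 J774A.1 or KB cells were grown in RPMI with 10% FCS. Exponentially growing cells (1 × 10⁴/well) were exposed to a range of compound concentrations (DMSO stocks diluted in medium) for 72 h at 37 °C. MTT was added for 2 h, formazan was dissolved in DMSO, and absorbance was read at 544 nm. IC50 was the concentration giving 50% viability loss versus medium-only cells, estimated by template.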

Leishmania donovani [4] = experiment: Antileishmanial activity against Leishmania donovani MHOM/IN/Dd8 amastigote carrying firefly luciferase gene infected in mouse J774A1 cells assessed as relative luminescence unit at 10 ug/mL after 72 hrs; assay type: functional; details: MHOM/IN/Dd8, J774.A1, 72 h
Leishmania donovani [5] = experiment: Antileishmanial activity against Leishmania donovani MHOM/IN/Dd8 amastigote infected in golden hamster assessed as parasite reduction at 50 mg/kg, ip for 5 consecutive days; assay type: functional; design: scale not given: the % may be the effect or the level left; details: route intraperitoneal
In short: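 Golden hamsters (40-45 g) were infected intracardially with 1 × 10⁷ amastigotes. Animals with +1 infection by spleen biopsy were randomized, 5-6 per sample. Intraperitoneal dosing started 2 days after biopsy and ran for 5 consecutive days. Biopsies taken 7 days after the last dose were Giemsa-stained and counted. Percentage inhibition was corrected for initial burden and the rise in untreated controls.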

J774.A1 [6] = experiment: Cytotoxicity against mouse J774A1 at 12.5 ug/mL by MTT assay; assay type: cell-based
Leishmania donovani [7] = experiment: Antileishmanial activity against Leishmania donovani MHOM/IN/Dd8 amastigote carrying firefly luciferase gene infected in mouse J774A1 cells assessed as relative luminescence unit after 72 hrs; assay type: functional, organism-based; details: MHOM/IN/Dd8, J774.A1, 72 h; in short: as §1
KB = experiment: Cytotoxicity against human KB cells by MTT assay; assay type: cell-based; in short: as §2
[8] = Selectivity index, ratio of IC50 for Leishmania donovani MHOM/IN/Dd8 amastigote to IC50 for human KB cells
Leishmania donovani [9] = experiment: Ratio of drug to pentamidine for antileishmanial activity against Leishmania donovani MHOM/IN/Dd8 in mouse J774A1 cells by intracellular amastigote assay; assay type: functional, J774.A1

SMILES | inhibition (Leishmania donovani [1]) | inhibition at 10 µg/mL (Leishmania donovani [2]) [%] | IC50 (J774.A1 [3]) [µg/mL] | also measured
O=C1N/C(=N\Cc2ccccc2)N/C1=C\c1c[nH]c2ccccc12 | inactive |  |  | inhibition (Leishmania donovani [2]): inactive
CN1C(=S)NC(=O)/C1=C\c1cn(CCCCCOc2ccc(C#N)cc2)c2ccccc12 |  | 46.4 | 14.8 (≈ 33.3 µM) | 
N#Cc1ccc(OCCCCCCn2cc(/C=C3\NC(=S)NC3=O)c3ccccc32)cc1 |  | 71.3 | 2.3 (≈ 5.17 µM) | 
N#Cc1ccc(OCCCCCn2cc(/C=C3\NC(=O)NC3=O)c3ccccc32)cc1 | inactive |  | 33 (≈ 79.6 µM) | inhibition (Leishmania donovani [2]): inactive
N/C(=N\O)c1ccc(OCCCCCn2cc(/C=C3\NC(=S)NC3=O)c3ccccc32)cc1 (mixture of isomers) |  |  |  | inhibition at 10 µg/mL (Leishmania donovani [4]): 0%
O=C1NC(=S)N/C1=C\c1c[nH]c2ccccc12 | inactive |  |  | inhibition (Leishmania donovani [2]): inactive
COc1ccc(C/N=C2\NC(=O)/C(=C/c3c[nH]c4ccccc34)N2)cc1OC | inactive |  |  | inhibition (Leishmania donovani [2]): inactive
N#Cc1ccc(OCCCCCn2cc(/C=C3\NC(=S)NC3=O)c3ccccc32)cc1 |  | 95.1 |  | inhibition at 12.5 µg/mL (Leishmania donovani [1]; MHOM/IN/Dd8, J774.A1, 72 h): 62%; Activity (Leishmania donovani [5]): 62.1%; Activity (J774.A1 [6]): Non-toxic; IC50 (Leishmania donovani [7]): 18.2 µM
N=C(N)c1ccc(OCCCCCOc2ccc(C(=N)N)cc2)cc1.O=S(=O)(O)CCO |  |  |  | IC50 (KB): 2.7 µM; Ratio IC50 [8]: <1; IC50 (Leishmania donovani [7]): 20.4 µM
N#Cc1ccc(OCCCCCn2cc(C=O)c3ccccc32)cc1 | inactive |  |  | inhibition (Leishmania donovani [2]): inactive
O=C1NC(=S)N/C1=C\c1cn(CCCCCOc2ccccc2)c2ccccc12 |  | 40.7 | > 100 | 
Nc1cc(OCCCCCn2cc(/C=C3\NC(=S)NC3=O)c3ccccc32)ccn1 |  |  |  | inhibition at 10 µg/mL (Leishmania donovani [4]): 32.2%
O=C1NC(=S)N/C1=C\c1cn(CCCCCN2CCN(c3ccccc3)CC2)c2ccccc12 | inactive | 88.3 | > 100 | 
COc1ccc(C/N=C2\NC(=O)/C(=C/c3cn(CCCCCOc4ccc(C#N)cc4)c4ccccc34)N2)cc1OC | inactive | 93.7 |  | 
CN1C(=S)NC(=O)/C1=C\c1cn(CCCCCOc2ccc(/C(N)=N/O)cc2)c2ccccc12 |  | 88.2 |  | inhibition at 10 µg/mL (Leishmania donovani [4]): 99.3%; IC50 (KB): 108 µM; fold change (FC) (Leishmania donovani [9]): 10; Ratio IC50 [8]: 53.4; IC50 (Leishmania donovani [7]): 2 µM
N#Cc1ccc(OCCCCCn2cc(/C=C3\NC(=S)NC3=O)c3cccnc32)cc1 |  |  |  | inhibition at 10 µg/mL (Leishmania donovani [4]): 97%; IC50 (KB): 187 µM; Ratio IC50 [8]: 28.6; IC50 (Leishmania donovani [7]): 6.5 µM
N#Cc1ccc(OCCCCCn2cc(/C=C3\NC(=S)NC3=O)c3cc(Br)ccc32)cc1 (mixture of isomers) |  |  |  | inhibition at 10 µg/mL (Leishmania donovani [4]): 12.6%
CSC1=N/C(=C\c2cn(CCCCCOc3ccc(C#N)cc3)c3ccccc23)C(=O)N1C |  | 63.2 | > 100 | 
N#Cc1ccc(OCCCCn2cc(/C=C3\NC(=S)NC3=O)c3ccccc32)cc1 |  | 58.8 | > 100 | 
N#Cc1ccc(OCCCCCn2cc(/C=C3\N/C(=N/c4ccccc4)NC3=O)c3ccccc32)cc1 | inactive | 92.8 |  | 
NC(=O)c1ccc(OCCCCCn2cc(/C=C3\NC(=S)NC3=O)c3ccccc32)cc1 (mixture of isomers) |  |  |  | inhibition at 10 µg/mL (Leishmania donovani [4]): 48.9%
CSC1=N/C(=C\c2cn(CCCCCOc3ccc(C#N)cc3)c3ccccc23)C(=O)N1 |  | 75.4 | > 100 | 
CCCC/N=C1\NC(=O)/C(=C/c2cn(CCCCCOc3ccc(C#N)cc3)c3ccccc23)N1 | inactive | 88 |  | 
N#Cc1ccc(OCCCCCn2cc(/C=C3\N/C(=N/Cc4ccccc4)NC3=O)c3ccccc32)cc1 | inactive | 93.9 |  | 
N#Cc1ccc(OCCCCCn2cc(/C=C3\NC(=N)NC3=O)c3ccccc32)cc1 |  |  |  | inhibition at 10 µg/mL (Leishmania donovani [4]): 0%
